Experimental data published in ChEMBL document CHEMBL5058577, “EUbOPEN Chemogenomics Library 2 (Multiplex)” (2022).

System: HEK-293T
Assay: Multiplex assay against HEK293T
Type: toxicity, cell-based
Settings: human
Procedure, shortened: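 Imaging took place on a CQ1 microscope at 37°C and 5% CO2 once compound had been added to live cells stained at seeding with Hoechst33342, BioTracker Green Microtubule Cytoskeleton Dye, MitoTracker Red and Annexin V Alexa Fluor 680. CellPathfinder machine-learning gating classed cells as Hoechst high-intensity objects or normal cells, classed normal cells as having healthy, pyknosed or fragmented nuclei, and classed pyknosed cells as mitotic or apoptotic. Tubulin, mitochondrial-mass and membrane-permeability phenotypes are per cents of the healthy-nucleus cells.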

[1] = 12 h, 1 µM, compound concentration 1 uM, replicate 1
[2] = 12 h, 1 µM, compound concentration 1 uM, replicate 2
[3] = 12 h, 10 µM, compound concentration 10 uM, replicate 1
[4] = 12 h, 10 µM, compound concentration 10 uM, replicate 2
[5] = 24 h, 1 µM, compound concentration 1 uM, replicate 1
[6] = 24 h, 1 µM, compound concentration 1 uM, replicate 2
[7] = 24 h, 10 µM, compound concentration 10 uM, replicate 1
[8] = 24 h, 10 µM, compound concentration 10 uM, replicate 2
[9] = 48 h, 1 µM, compound concentration 1 uM, replicate 1
[10] = 48 h, 1 µM, compound concentration 1 uM, replicate 2
[11] = 48 h, 10 µM, compound concentration 10 uM, replicate 1
[12] = 48 h, 10 µM, compound concentration 10 uM, replicate 2

## CCCCC1=NC2(CCCC2)C(=O)N1Cc1ccc(-c2ccccc2-c2nnn[nH]2)cc1 [IRBESARTAN]
[1]
  Population Apoptotic (%): 24%
  Population Fragmented Nuclei (%): 9%
  Population Healthy Nuclei (%): 79%
  Population Hoechst High Intensity Objects (%): 9%
  Population Membrane Permeable-Phenotype (%): 0%
  Population Mitochondria Different-Phenotype (%): 34%
  Population Mitotic Cells (%): 75%
  Population Normal (%): 91%
  Population Pyknosed Nuclei (%): 10%
  Population Tubulin-Different-Phenotype (%): 17%
  Total Cell Count: 500
[2]
  Population Apoptotic (%): 28%
  Population Fragmented Nuclei (%): 8%
  Population Healthy Nuclei (%): 78%
  Population Hoechst High Intensity Objects (%): 4%
  Population Mitochondria Different-Phenotype (%): 63%
  Population Mitotic Cells (%): 71%
  Population Normal (%): 95%
  Population Pyknosed Nuclei (%): 12%
  Population Tubulin-Different-Phenotype (%): 20%
  Total Cell Count: 353
[3]
  Population Apoptotic (%): 50%
  Population Fragmented Nuclei (%): 7%
  Population Healthy Nuclei (%): 70%
  Population Hoechst High Intensity Objects (%): 5%
  Population Membrane Permeable-Phenotype (%): 2%
  Population Mitochondria Different-Phenotype (%): 46%
  Population Mitotic Cells (%): 50%
  Population Normal (%): 94%
  Population Pyknosed Nuclei (%): 22%
  Population Tubulin-Different-Phenotype (%): 50%
  Total Cell Count: 219
[4]
  Population Apoptotic (%): 56%
  Population Fragmented Nuclei (%): 6%
  Population Healthy Nuclei (%): 78%
  Population Hoechst High Intensity Objects (%): 13%
  Population Membrane Permeable-Phenotype (%): 0%
  Population Mitochondria Different-Phenotype (%): 66%
  Population Mitotic Cells (%): 43%
  Population Normal (%): 86%
  Population Pyknosed Nuclei (%): 15%
  Population Tubulin-Different-Phenotype (%): 33%
  Total Cell Count: 351
[5]
  Population Apoptotic (%): 31%
  Population Fragmented Nuclei (%): 9%
  Population Healthy Nuclei (%): 79%
  Population Hoechst High Intensity Objects (%): 4%
  Population Membrane Permeable-Phenotype (%): 0%
  Population Mitochondria Different-Phenotype (%): 24%
  Population Mitotic Cells (%): 68%
  Population Normal (%): 95%
  Population Pyknosed Nuclei (%): 10%
  Population Tubulin-Different-Phenotype (%): 15%
  Total Cell Count: 625
[6]
  Population Apoptotic (%): 34%
  Population Healthy Nuclei (%): 80%
  Population Hoechst High Intensity Objects (%): 7%
  Population Mitochondria Different-Phenotype (%): 45%
  Population Mitotic Cells (%): 65%
  Population Normal (%): 92%
  Population Pyknosed Nuclei (%): 9%
  Population Tubulin-Different-Phenotype (%): 14%
  Total Cell Count: 456
[7]
  Population Apoptotic (%): 27%
  Population Fragmented Nuclei (%): 6%
  Population Healthy Nuclei (%): 77%
  Population Hoechst High Intensity Objects (%): 3%
  Population Membrane Permeable-Phenotype (%): 1%
  Population Mitochondria Different-Phenotype (%): 37%
  Population Mitotic Cells (%): 72%
  Population Normal (%): 96%
  Population Pyknosed Nuclei (%): 15%
  Population Tubulin-Different-Phenotype (%): 32%
  Total Cell Count: 287
[8]
  Population Apoptotic (%): 41%
  Population Fragmented Nuclei (%): 11%
  Population Hoechst High Intensity Objects (%): 10%
  Population Membrane Permeable-Phenotype (%): 0%
  Population Mitochondria Different-Phenotype (%): 49%
  Population Mitotic Cells (%): 58%
  Population Normal (%): 89%
  Population Pyknosed Nuclei (%): 11%
  Population Tubulin-Different-Phenotype (%): 22%
  Total Cell Count: 434
[9]
  Population Apoptotic (%): 29%
  Population Fragmented Nuclei (%): 11%
  Population Healthy Nuclei (%): 81%
  Population Hoechst High Intensity Objects (%): 3%
  Population Membrane Permeable-Phenotype (%): 0%
  Population Mitochondria Different-Phenotype (%): 21%
  Population Mitotic Cells (%): 70%
  Population Normal (%): 96%
  Population Pyknosed Nuclei (%): 7%
  Population Tubulin-Different-Phenotype (%): 15%
  Total Cell Count: 958
[10]
  Population Apoptotic (%): 23%
  Population Fragmented Nuclei (%): 9%
  Population Healthy Nuclei (%): 84%
  Population Hoechst High Intensity Objects (%): 2%
  Population Membrane Permeable-Phenotype (%): 1%
  Population Mitochondria Different-Phenotype (%): 19%
  Population Mitotic Cells (%): 76%
  Population Normal (%): 97%
  Population Pyknosed Nuclei (%): 6%
  Population Tubulin-Different-Phenotype (%): 8%
  Total Cell Count: 705
[11]
  Population Apoptotic (%): 25%
  Population Fragmented Nuclei (%): 15%
  Population Healthy Nuclei (%): 75%
  Population Hoechst High Intensity Objects (%): 1%
  Population Membrane Permeable-Phenotype (%): 0%
  Population Mitochondria Different-Phenotype (%): 21%
  Population Mitotic Cells (%): 75%
  Population Normal (%): 98%
  Population Pyknosed Nuclei (%): 9%
  Population Tubulin-Different-Phenotype (%): 15%
  Total Cell Count: 473
[12]
  Population Apoptotic (%): 46%
  Population Fragmented Nuclei (%): 12%
  Population Healthy Nuclei (%): 80%
  Population Hoechst High Intensity Objects (%): 3%
  Population Mitochondria Different-Phenotype (%): 26%
  Population Mitotic Cells (%): 53%
  Population Normal (%): 96%
  Population Pyknosed Nuclei (%): 6%
  Total Cell Count: 684
